The values that follow come from ChEMBL document CHEMBL1944562, “Design, synthesis of some new (2-aminothiazol-4-yl)methylester derivatives as possible antimicrobial and antitubercular agents” (2012).

Common to all, as to format: functional
Experiment [1] relates to Mycolicibacterium smegmatis. Briefly: Antitubercular activity against Mycobacterium smegmatis ATCC 19420 after 7 days by resazurin assay. As to conditions: ATCC 19420, 168 h. Summed up: (§1)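 Middlebrook 7H9 broth with 10% OADC, culture adjusted to McFarland 2. 50 µL culture added to 150 µL fresh medium. Stocks at 2 mg/mL in DMF, tested first at 1, 10 and 100 µg/mL, then at 0.3125-5 µg/mL. DMF controls. After 7 days at 37 °C, 0.01% resazurin added. Blue-to-pink change read for MIC.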
On the technique in general: Resazurin is reduced to fluorescent resorufin, in cell work by metabolically active cells.

In experiment [2] the test system is Mycolicibacterium fortuitum. Briefly: Antitubercular activity against Mycobacterium fortuitum ATCC 19542 after 7 days by resazurin assay. The conditions noted are these: ATCC 19542, 168 h. Put shortly:
as §1

The subject of experiment [3] is Mycobacterium tuberculosis. Briefly: Antitubercular activity against Mycobacterium tuberculosis H37Rv assessed as growth inhibition after 7 days by resazurin assay. Summed up:
(§2)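 M. tuberculosis H37Rv ATCC 27294 grown in Middlebrook 7H9 broth with 10% OADC and adjusted to McFarland 2. Culture was diluted 1:4 into fresh medium. Compounds came from 2 mg/mL DMF stocks, screened first at 1, 10 and 100, then at 0.3125–5. DMF-only controls were included. After 7 days at 37 °C, 0.01% resazurin was added; a blue-to-pink change marked growth, and the MIC was read.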

Experiment [4] deals with Escherichia coli. Briefly: Antibacterial activity against Escherichia coli ATCC 25922 after 16 to 18 hrs by […].
For experiment [5], the system named is Staphylococcus aureus. Briefly: Antibacterial activity against Staphylococcus aureus ATCC 25923 after 16 to 18 hrs by serial plate dilution method.
The test system of experiment [6] is Pseudomonas aeruginosa. Briefly: Antibacterial activity against Pseudomonas aeruginosa ATCC 27853 after 16 to 18 hrs by […].
For experiment [7], the system named is Klebsiella pneumoniae. Briefly: Antibacterial activity against Klebsiella pneumoniae after 16 to 18 hrs by […].
The test system of experiment [8] is Bacillus subtilis. Briefly: Antibacterial activity against Bacillus subtilis after 16 to 18 hrs by […].
The subject of experiment [9] is Escherichia coli. Briefly: Antibacterial activity against Escherichia coli ATCC 25922 at MIC after 3 to 4 days. Summed up:
(§3)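 Agar well diffusion on seeded agar plates, 20 mL agar per dish, dried 1 h at 37 °C. Wells punched and loaded with test compound in DMSO at its MIC. DMSO-only control. Plates run in triplicate and kept 3-4 days at 37 °C. Inhibition zone diameter measured.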

Experiment [10] has as its system Staphylococcus aureus. Briefly: Antibacterial activity against Staphylococcus aureus ATCC 25923 at […] after 3 to 4 days. Summed up:
as §3

For experiment [11], the system named is Pseudomonas aeruginosa. Briefly: Antibacterial activity against Pseudomonas aeruginosa ATCC 27853 at MIC after 3 to 4 days. Summed up: as §3
Experiment [12] deals with Klebsiella pneumoniae. Briefly: Antibacterial activity against Klebsiella pneumoniae at MIC after 3 to 4 days. Summed up:
as §3

Experiment [13] has as its system Bacillus subtilis. Briefly: Antibacterial activity against Bacillus subtilis at MIC after 3 to 4 days. Summed up: as §3
Experiment [14] deals with Aspergillus flavus. Briefly: Antifungal activity against Aspergillus flavus NCIM N0.524 after 3 to 4 days by serial plate dilution method.
The subject of experiment [15] is Aspergillus fumigatus. Briefly: Antifungal activity against Aspergillus fumigatus NCIM N0.902 after 3 to 4 days by serial plate dilution method.
Experiment [16] relates to Talaromyces marneffei. Briefly: Antifungal activity against Penicillium marneffei after 3 to 4 days by serial plate dilution method.
In experiment [17] the test system is Trichophyton mentagrophytes. Briefly: Antifungal activity against Trichophyton mentagrophytes after 3 to 4 days by serial plate dilution method.
Experiment [18] has as its system Candida albicans. Briefly: Antifungal activity against Candida albicans after 3 to 4 days by serial plate dilution method.
For experiment [19], the system named is Aspergillus flavus. Briefly: Antifungal activity against Aspergillus flavus NCIM N0.524 at MIC after 3 to 4 days. Put shortly: (§4)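 Fungal suspension made by transferring a loopful of culture to 3 mL saline and seeding agar plates, 20 mL agar per dish, dried 1 h at 37 °C. Punched wells loaded with test compound in DMSO at its MIC. DMSO-only control. Triplicate plates held 3-4 days at 37 °C. Inhibition zone diameter measured.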

Experiment [20] relates to Aspergillus fumigatus. Briefly: Antifungal activity against Aspergillus fumigatus NCIM N0.902 at MIC after 3 to 4 days. Summed up:
as §4

Experiment [21] has as its system Talaromyces marneffei. Briefly: Antifungal activity against Penicillium marneffei at MIC after 3 to 4 days. Summed up:
as §4

In experiment [22] the test system is Trichophyton mentagrophytes. Briefly: Antifungal activity against Trichophyton mentagrophytes at MIC after 3 to 4 days. Summed up: as §4
Experiment [23] deals with Candida albicans. Briefly: Antifungal activity against Candida albicans at MIC after 3 to 4 days. Put shortly:
as §4

The subject of experiment [24] is Mycobacterium tuberculosis. Briefly: Antitubercular activity against Mycobacterium tuberculosis H37Rv after 7 days by resazurin assay. As to conditions: 168 h. Summed up:
as §2

A word on the MIC: it is the lowest concentration found to suppress growth.

≈ marks a conversion by molar mass, not a printed value.

With `Nc1nc(COC(=O)c2ccco2)cs1`, the minimal inhibitory concentration (MIC) was greater than 100 µg/mL in experiment [1]; greater than 100 µg/mL in experiment [2]; 6.25 µg/mL (≈ 27.9 µM) in experiment [4]; 6.25 µg/mL (≈ 27.9 µM) in [5]; 6.25 µg/mL (≈ 27.9 µM) in experiment [6]; 6.25 µg/mL (≈ 27.9 µM) in experiment [7]. Further, the MIC came to 6.25 µg/mL (≈ 27.9 µM) in [8]; 6.25 µg/mL (≈ 27.9 µM) in experiment [14]; 25 µg/mL (≈ 111 µM) in [15]; 6.25 µg/mL (≈ 27.9 µM) in [16]; 25 µg/mL (≈ 111 µM) in experiment [17]; 6.25 µg/mL (≈ 27.9 µM) in [18]. The same molecule gave a minimal inhibitory concentration (MIC) in experiment [24] greater than 100 µg/mL. Further, in experiment [3], the “growth inhibition (GI)” value is listed as 0%. Moreover, the “diameter of the inhibition zone (DIZ)” value in experiment [9], in experiment [10], in [11], in [12], in experiment [13] and in experiment [19] was 16 mm throughout. For the same molecule, the “diameter of the inhibition zone (DIZ)” value in [20] is less than 10 mm; in experiment [21] it was 16 mm; in experiment [22], less than 10 mm; in experiment [23] it was 16 mm.

Consider `Nc1nc(COC(=O)c2ccc3ccccc3c2)cs1`, for which the minimum inhibitory concentration (MIC) in experiment [1] worked out at 10 µg/mL (≈ 35.2 µM); in experiment [2], 10 µg/mL (≈ 35.2 µM); in experiment [4] it was 6.25 µg/mL (≈ 22 µM); in [5], 6.25 µg/mL (≈ 22 µM); in experiment [6], 6.25 µg/mL (≈ 22 µM); in experiment [7], 6.25 µg/mL (≈ 22 µM). The MIC is 6.25 µg/mL (≈ 22 µM) in experiment [8]; 12.5 µg/mL (≈ 44 µM) in experiment [14]; 12.5 µg/mL (≈ 44 µM) in experiment [15]; 12.5 µg/mL (≈ 44 µM) in experiment [16]; 12.5 µg/mL (≈ 44 µM) in [17]; 6.25 µg/mL (≈ 22 µM) in [18]. Also, the MIC in [24] came to 2.5 µg/mL (≈ 8.79 µM). Moreover, the “growth inhibition (GI)” value in experiment [3] is less than 90%. Further, the “diameter of the inhibition zone (DIZ)” value stood at 16 mm in [9]; 16 mm in experiment [10]; 16 mm in experiment [11]; 16 mm in experiment [12]; 16 mm in experiment [13]; 11 mm in experiment [19]. Also, the “diameter of the inhibition zone (DIZ)” value came to 11 mm in experiment [20], 11 mm in [21], 11 mm in experiment [22] and 16 mm in experiment [23].

With `Nc1nc(COC(=O)c2ccc([N+](=O)[O-])cc2)cs1`, the MIC in experiment [1] is 10 µg/mL (≈ 35.8 µM); in experiment [2], 10 µg/mL (≈ 35.8 µM); in [4], 12.5 µg/mL (≈ 44.8 µM); in experiment [5], 25 µg/mL (≈ 89.5 µM); in experiment [6] it was 12.5 µg/mL (≈ 44.8 µM); in [7], 6.25 µg/mL (≈ 22.4 µM). The MIC in experiment [8] amounted to 12.5 µg/mL (≈ 44.8 µM); in experiment [14], 6.25 µg/mL (≈ 22.4 µM); in [15], 6.25 µg/mL (≈ 22.4 µM); in [16], 6.25 µg/mL (≈ 22.4 µM); in experiment [17], 6.25 µg/mL (≈ 22.4 µM); in experiment [18], 6.25 µg/mL (≈ 22.4 µM). Further, inhibition of growth in [24] (MIC) required 1 µg/mL (≈ 3.58 µM). For the same molecule, the “growth inhibition (GI)” value in experiment [3] came out at 90%. In addition, the “diameter of the inhibition zone (DIZ)” value in experiment [9] is given as 11 mm; in experiment [10] it was less than 10 mm; in [11], 10 mm; in [12], 16 mm; in experiment [13], 10 mm; in [19], 16 mm. Further, the “diameter of the inhibition zone (DIZ)” value in experiment [20], in experiment [21], in experiment [22] and in experiment [23] was 16 mm each time.

Turning to `Nc1nc(COC(=O)c2c(Cl)cc(Cl)cc2Cl)cs1`, the MIC in experiment [1] is greater than 100 µg/mL; in [2] it was greater than 100 µg/mL; in experiment [4] it was 25 µg/mL (≈ 74 µM); in experiment [5], 6.25 µg/mL (≈ 18.5 µM); in [6], 25 µg/mL (≈ 74 µM); in [7], 12.5 µg/mL (≈ 37 µM). In addition, the minimal inhibitory concentration (MIC) in [8], in experiment [14], in [15], in experiment [16], in experiment [17] and in experiment [18] was 6.25 µg/mL (≈ 18.5 µM) each time. The MIC in experiment [24] turned out to be 10 µg/mL (≈ 29.6 µM). The “growth inhibition (GI)” value in [3] was less than 90%. The “diameter of the inhibition zone (DIZ)” value in experiment [9] is on record as less than 10 mm; in [10], 16 mm; in experiment [11], less than 10 mm; in experiment [12], 11 mm; in experiment [13] it was 16 mm; in experiment [19], 16 mm. Besides, the “diameter of the inhibition zone (DIZ)” value in experiment [20], in [21], in experiment [22] and in experiment [23] was 16 mm each time.

Turning to `Nc1nc(COC(=O)c2ccccc2)cs1`, the MIC was greater than 100 µg/mL in experiment [1]; greater than 100 µg/mL in [2]; 25 µg/mL (≈ 107 µM) in experiment [4]; 6.25 µg/mL (≈ 26.7 µM) in [5]; 25 µg/mL (≈ 107 µM) in [6]; 6.25 µg/mL (≈ 26.7 µM) in [7]. The MIC amounted to 6.25 µg/mL (≈ 26.7 µM) in experiment [8]; 25 µg/mL (≈ 107 µM) in experiment [14]; 25 µg/mL (≈ 107 µM) in [15]; 25 µg/mL (≈ 107 µM) in experiment [16]; 25 µg/mL (≈ 107 µM) in experiment [17]; 25 µg/mL (≈ 107 µM) in [18]. In experiment [24], this molecule gave an MIC greater than 100 µg/mL. Besides, the “growth inhibition (GI)” value in experiment [3] is 0%. Besides, the “diameter of the inhibition zone (DIZ)” value in experiment [9] is listed as less than 10 mm; in [10], 16 mm; in experiment [11], less than 10 mm; in [12], 16 mm; in [13], 16 mm; in experiment [19], less than 10 mm. The “diameter of the inhibition zone (DIZ)” value in experiment [20], in experiment [21], in experiment [22] and in experiment [23] was less than 10 mm throughout.

As for `N#Cc1cccc(C(=O)OCc2csc(N)n2)n1`, the MIC in [1] was greater than 100 µg/mL; in [2], greater than 100 µg/mL; in [4] it was 12.5 µg/mL (≈ 48 µM); in [5], 25 µg/mL (≈ 96.1 µM); in [6], 25 µg/mL (≈ 96.1 µM); in experiment [7], 25 µg/mL (≈ 96.1 µM). Moreover, the MIC in [8] was determined as 25 µg/mL (≈ 96.1 µM); in experiment [14] it was 6.25 µg/mL (≈ 24 µM); in [15], 12.5 µg/mL (≈ 48 µM); in [16], 6.25 µg/mL (≈ 24 µM); in experiment [17], 12.5 µg/mL (≈ 48 µM); in [18] it was 25 µg/mL (≈ 96.1 µM). In experiment [24], this molecule registered an MIC of 10 µg/mL (≈ 38.4 µM). In [3], the “growth inhibition (GI)” value was less than 90%. Further, the “diameter of the inhibition zone (DIZ)” value in [9] is given as 11 mm; in [10], less than 10 mm; in experiment [11], less than 10 mm; in experiment [12], less than 10 mm; in [13] it was less than 10 mm; in experiment [19], 16 mm. Also, the “diameter of the inhibition zone (DIZ)” value in experiment [20] is 11 mm; in experiment [21], 16 mm; in [22], 11 mm; in experiment [23] it was less than 10 mm.
